In series [1] the target is T1, ABCG2 (Homo sapiens, UniProt Q9UNQ0).
T1 sequence (Q9UNQ0 whole entry): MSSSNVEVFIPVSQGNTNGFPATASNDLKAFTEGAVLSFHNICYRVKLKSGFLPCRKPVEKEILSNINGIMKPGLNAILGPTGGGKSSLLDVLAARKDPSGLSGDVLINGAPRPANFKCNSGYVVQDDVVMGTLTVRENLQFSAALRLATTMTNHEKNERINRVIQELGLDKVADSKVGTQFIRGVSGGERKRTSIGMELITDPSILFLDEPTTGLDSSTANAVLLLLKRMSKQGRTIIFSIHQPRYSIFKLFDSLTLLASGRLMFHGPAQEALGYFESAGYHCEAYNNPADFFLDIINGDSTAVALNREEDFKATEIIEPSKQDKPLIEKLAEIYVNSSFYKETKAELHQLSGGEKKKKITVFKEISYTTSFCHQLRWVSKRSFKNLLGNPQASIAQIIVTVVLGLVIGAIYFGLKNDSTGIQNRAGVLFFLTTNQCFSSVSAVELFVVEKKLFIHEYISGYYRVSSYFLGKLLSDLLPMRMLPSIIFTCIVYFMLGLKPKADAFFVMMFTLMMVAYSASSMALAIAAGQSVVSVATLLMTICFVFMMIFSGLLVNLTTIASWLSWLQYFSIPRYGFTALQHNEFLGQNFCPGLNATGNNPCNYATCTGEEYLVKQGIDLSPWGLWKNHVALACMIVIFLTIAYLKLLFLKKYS
Put plainly: Inhibition of ABCG2 (unknown origin)-mediated pheophorbide A efflux expressed in HEK293 cells at 1 to 5 uM after 30 mins by flow cytometric analysis relative to control. The conditions noted are these: HEK293 cells expressing ABCG2, probe pheophorbide A, read-out: Imax. It is filed as cell-based. In short, it runs like this:
(§1)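 Cells seeded at 1.5 × 10^5 cells/well and grown 48 h were exposed to BODIPY-prazosin (0.2 μM) or pheophorbide A (2 μM) for 30 min at 37 °C with or without compound. After washing and trypsinization, intracellular fluorescence was read by flow cytometry (FL4, ≥10 000 events). Percent inhibition = (C−M)/(Cev−M)×100, where Cev is from ABCG2-negative control cells.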
In general terms: A flow cytometer gives signals particle by particle.

The target in series [2] is T2, Broad substrate specificity ATP-binding cassette transporter ABCG2 (Homo sapiens, UniProt Q9UNQ0).
T2 sequence (Q9UNQ0 whole entry): T1 sequence (Q9UNQ0 whole entry)
Put plainly: Inhibition of ABCG2 (unknown origin)-mediated mitoxantrone efflux expressed in HEK293 cells after 30 mins by flow cytometric analysis. It is filed as cell-based.

Series [3] has as its target T2, Broad substrate specificity ATP-binding cassette transporter ABCG2. Put plainly: Inhibition of ABCG2-mediated mitoxantrone efflux in mitoxantrone-selected human H460 cells after 30 mins by flow cytometric analysis. It is filed as cell-based.
For series [4], the target named is T1, ABCG2. Put plainly: Inhibition of ABCG2-mediated mitoxantrone efflux in mitoxantrone-selected human H460 cells at 5 to 10 uM after 30 mins by flow cytometric analysis relative to control. The format is cell-based. The conditions noted are these: probe mitoxantrone, read-out: Imax.
In series [5] the target is T2, Broad substrate specificity ATP-binding cassette transporter ABCG2. Put plainly: Inhibition of ABCG2 (unknown origin)-mediated BODIPY-prazosin efflux expressed in HEK293 cells at 1 to 5 uM after 30 mins by flow cytometric analysis. To be noted: hek293, 0.5 h. The format is cell-based. In short, it runs like this: as §1
The target is the same in series [6]. Put plainly: Binding affinity to ABCG2 (unknown origin) expressed in HEK293 cells assessed as modulation of 5D3 binding at 5 uM after 45 mins by flow cytometric analysis relative to Ko143. The conditions noted are these: hek293, 0.75 h. The format is cell-based. In short, it runs like this:
(§2)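 5D3 shift assay on ABCG2-transfected HEK293 cells (0.5 × 10^6 cells/tube) in PBS with 0.5% BSA. Compound at 2 or 5 μM plus 5D3 anti-ABCG2 antibody or isotype control (1 μg/mL), 45 min at 37 °C. Anti-mouse Alexa Fluor 488 secondary (3 μg/mL), 30 min at 37 °C. Binding read by flow cytometry, expressed relative to 2 μM Ko143 (100%). Mean ± SD of ≥3 independent experiments.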

The target in series [7] is Multidrug resistance-associated protein 1 (Homo sapiens, UniProt P33527). Put plainly: Inhibition of ABCC1 (unknown origin)-mediated calcein-AM efflux expressed in HEK293 cells at 5 uM after 30 mins by flow cytometric analysis. The format is cell-based. To be noted: hek293, 0.5 h.
Chain of Multidrug resistance-associated protein 1 (P33527 whole entry): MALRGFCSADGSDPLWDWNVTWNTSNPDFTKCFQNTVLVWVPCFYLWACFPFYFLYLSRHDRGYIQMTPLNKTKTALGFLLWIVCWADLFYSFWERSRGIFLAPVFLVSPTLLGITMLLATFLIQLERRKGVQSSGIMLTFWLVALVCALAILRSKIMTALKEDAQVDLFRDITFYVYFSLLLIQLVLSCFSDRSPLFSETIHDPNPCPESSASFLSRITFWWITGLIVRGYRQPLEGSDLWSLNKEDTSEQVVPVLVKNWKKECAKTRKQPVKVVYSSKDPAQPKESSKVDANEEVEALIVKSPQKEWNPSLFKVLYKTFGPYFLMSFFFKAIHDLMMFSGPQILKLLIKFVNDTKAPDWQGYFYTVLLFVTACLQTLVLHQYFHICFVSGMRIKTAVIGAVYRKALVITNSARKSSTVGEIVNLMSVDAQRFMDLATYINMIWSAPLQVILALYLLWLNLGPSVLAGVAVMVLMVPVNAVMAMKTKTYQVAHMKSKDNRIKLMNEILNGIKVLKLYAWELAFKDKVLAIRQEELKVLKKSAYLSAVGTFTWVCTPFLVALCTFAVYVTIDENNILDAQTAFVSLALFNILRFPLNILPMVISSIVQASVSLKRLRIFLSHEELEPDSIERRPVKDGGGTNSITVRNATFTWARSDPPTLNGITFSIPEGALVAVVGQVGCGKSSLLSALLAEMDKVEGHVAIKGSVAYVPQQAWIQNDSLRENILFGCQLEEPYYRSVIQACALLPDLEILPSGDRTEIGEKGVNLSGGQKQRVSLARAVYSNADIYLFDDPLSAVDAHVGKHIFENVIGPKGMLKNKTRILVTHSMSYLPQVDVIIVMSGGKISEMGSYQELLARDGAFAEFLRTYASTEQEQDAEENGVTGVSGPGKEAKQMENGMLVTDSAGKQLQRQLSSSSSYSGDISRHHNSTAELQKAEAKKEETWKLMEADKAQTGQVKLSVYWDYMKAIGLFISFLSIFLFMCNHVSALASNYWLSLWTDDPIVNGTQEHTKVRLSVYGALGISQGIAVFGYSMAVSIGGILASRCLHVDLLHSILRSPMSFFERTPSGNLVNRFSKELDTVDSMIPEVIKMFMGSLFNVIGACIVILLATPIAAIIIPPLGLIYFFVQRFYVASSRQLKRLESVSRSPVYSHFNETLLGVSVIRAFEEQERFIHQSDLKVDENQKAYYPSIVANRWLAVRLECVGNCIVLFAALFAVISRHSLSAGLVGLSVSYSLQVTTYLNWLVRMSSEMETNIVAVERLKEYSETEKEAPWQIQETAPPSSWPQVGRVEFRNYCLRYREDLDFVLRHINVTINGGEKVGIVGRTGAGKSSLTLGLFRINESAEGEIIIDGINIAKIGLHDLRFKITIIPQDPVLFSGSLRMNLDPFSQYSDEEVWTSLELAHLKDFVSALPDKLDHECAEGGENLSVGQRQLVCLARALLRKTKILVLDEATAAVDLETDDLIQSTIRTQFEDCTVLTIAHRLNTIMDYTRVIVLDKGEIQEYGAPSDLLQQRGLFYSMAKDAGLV
Series [8] concerns the target T2, Broad substrate specificity ATP-binding cassette transporter ABCG2. Put plainly: Binding affinity to ABCG2 (unknown origin) expressed in HEK293 cells assessed as modulation of 5D3 binding at 2 uM after 45 mins by flow cytometric analysis relative to Ko143. It is filed as cell-based. To be noted: hek293, 0.75 h. In short, it runs like this:
as §2

Series [9] concerns the target T1, ABCG2. Put plainly: Inhibition of ABCG2 (unknown origin)-mediated mitoxantrone efflux expressed in HEK293 cells at 5 to 10 uM after 30 mins by flow cytometric analysis relative to control. The format is cell-based. The conditions noted are these: HEK293 cells expressing ABCG2, probe mitoxantrone, read-out: Imax.
Series [10] has as its target ATP-dependent translocase ABCB1 (Homo sapiens, UniProt P08183). Put plainly: Inhibition of ABCB1 (unknown origin)-mediated rhodamine 123 efflux expressed in mouse NIH/3T3 cells at 5 uM after 30 mins by flow cytometric analysis. It is filed as cell-based. The conditions noted are these: nih/3t3, 0.5 h.
In series [11] the target is T2, Broad substrate specificity ATP-binding cassette transporter ABCG2. Put plainly: Inhibition of human ABCG2 expressed in Sf9 insect cell membranes assessed as inhibition of quercetin-stimulated ATPase activity after 30 mins by colorimetric analysis in presence of sodium orthovanadate. To be noted: for inhibition (INH): human, sf9, 0.5 h. In short, it runs like this: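 Quercetin (2 μM)-stimulated vanadate-sensitive ATPase assay on cholesterol-loaded ABCG2 Sf9 membranes (10 μg/sample) in Tris/NaCl buffer, pH 8.0. Compound at 0.01, 0.03, 0.5 and 2 μM. ATP-Mg 3.9 mM, 30 min at 37 °C. Released phosphate read colorimetrically at 880 nm. IC50 estimated as 50% inhibition of initial activity; three independent experiments.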

Series [12] shares this target. Put plainly: Inhibition of human ABCG2 ATPase activity expressed in Sf9 insect cell membranes at 2 uM after 30 mins by colorimetric analysis relative to basal control in presence of sodium orthovanadate. To be noted: sf9, 0.5 h. The method, boiled down: (§3)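 Basal vanadate-sensitive ATPase assay on cholesterol-loaded membranes from human ABCG2-expressing Sf9 cells (0.5 mg/mL; 10 μg/sample). Buffer: 50 mM Tris-HCl, 50 mM NaCl, pH 8.0, with azide, ouabain, DTT and EGTA, ± 0.33 mM orthovanadate. Compound at 2 μM, or substrates nilotinib 0.1 μM, quercetin 2 μM, prazosin 20 μM. ATP-Mg 3.9 mM, 30 min at 37 °C. Phosphate read by molybdate/ascorbate at 880 nm.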

For series [13], the target named is T1, ABCG2. Put plainly: Inhibition of ABCG2 in mitoxantrone-selected human H460 cells assessed as reversal of mitoxantrone-resistance at 1 uM after 72 hrs by MTT assay relative to control. The format is cell-based. The conditions noted are these: probe mitoxantrone. (In general: Tetrazolium assays rely on reduction of a dye to a coloured formazan, in cell work by metabolically active cells.)

In series [14] the target is T1, ABCG2. Put plainly: Inhibition of ABCG2 in mitoxantrone-selected human H460 cells assessed as reversal of mitoxantrone-resistance at 0.2 uM after 72 hrs by MTT assay relative to control. It is filed as cell-based. To be noted: probe mitoxantrone.
Series [15] concerns the target T2, Broad substrate specificity ATP-binding cassette transporter ABCG2. Put plainly: Stimulation of human ABCG2 ATPase activity expressed in Sf9 insect cell membranes at 2 uM after 30 mins by colorimetric analysis relative to basal control in presence of sodium orthovanadate. To be noted: sf9, 0.5 h.
For series [16] the target is unchanged. Put plainly: […] expressed in Sf9 insect cell membranes at 0.1 uM after 30 mins by colorimetric analysis relative to basal control in presence of sodium orthovanadate. The conditions noted are these: sf9, 0.5 h. The method, boiled down:
as §3

For series [17] the target is unchanged. Put plainly: […] expressed in Sf9 insect cell membranes at 20 uM after 30 mins by colorimetric analysis relative to basal control in presence of sodium orthovanadate. To be noted: sf9, 0.5 h. The method, boiled down:
as §3

pEC50, pIC50: −log10 of the molar value.

The text below walks through data of ChEMBL document CHEMBL3108696, “Structure-activity relationships of chromone derivatives toward the mechanism of interaction with and inhibition of breast cancer resistance protein ABCG2” (J Med Chem, 2013).

Chain of ATP-dependent translocase ABCB1 (P08183 whole entry): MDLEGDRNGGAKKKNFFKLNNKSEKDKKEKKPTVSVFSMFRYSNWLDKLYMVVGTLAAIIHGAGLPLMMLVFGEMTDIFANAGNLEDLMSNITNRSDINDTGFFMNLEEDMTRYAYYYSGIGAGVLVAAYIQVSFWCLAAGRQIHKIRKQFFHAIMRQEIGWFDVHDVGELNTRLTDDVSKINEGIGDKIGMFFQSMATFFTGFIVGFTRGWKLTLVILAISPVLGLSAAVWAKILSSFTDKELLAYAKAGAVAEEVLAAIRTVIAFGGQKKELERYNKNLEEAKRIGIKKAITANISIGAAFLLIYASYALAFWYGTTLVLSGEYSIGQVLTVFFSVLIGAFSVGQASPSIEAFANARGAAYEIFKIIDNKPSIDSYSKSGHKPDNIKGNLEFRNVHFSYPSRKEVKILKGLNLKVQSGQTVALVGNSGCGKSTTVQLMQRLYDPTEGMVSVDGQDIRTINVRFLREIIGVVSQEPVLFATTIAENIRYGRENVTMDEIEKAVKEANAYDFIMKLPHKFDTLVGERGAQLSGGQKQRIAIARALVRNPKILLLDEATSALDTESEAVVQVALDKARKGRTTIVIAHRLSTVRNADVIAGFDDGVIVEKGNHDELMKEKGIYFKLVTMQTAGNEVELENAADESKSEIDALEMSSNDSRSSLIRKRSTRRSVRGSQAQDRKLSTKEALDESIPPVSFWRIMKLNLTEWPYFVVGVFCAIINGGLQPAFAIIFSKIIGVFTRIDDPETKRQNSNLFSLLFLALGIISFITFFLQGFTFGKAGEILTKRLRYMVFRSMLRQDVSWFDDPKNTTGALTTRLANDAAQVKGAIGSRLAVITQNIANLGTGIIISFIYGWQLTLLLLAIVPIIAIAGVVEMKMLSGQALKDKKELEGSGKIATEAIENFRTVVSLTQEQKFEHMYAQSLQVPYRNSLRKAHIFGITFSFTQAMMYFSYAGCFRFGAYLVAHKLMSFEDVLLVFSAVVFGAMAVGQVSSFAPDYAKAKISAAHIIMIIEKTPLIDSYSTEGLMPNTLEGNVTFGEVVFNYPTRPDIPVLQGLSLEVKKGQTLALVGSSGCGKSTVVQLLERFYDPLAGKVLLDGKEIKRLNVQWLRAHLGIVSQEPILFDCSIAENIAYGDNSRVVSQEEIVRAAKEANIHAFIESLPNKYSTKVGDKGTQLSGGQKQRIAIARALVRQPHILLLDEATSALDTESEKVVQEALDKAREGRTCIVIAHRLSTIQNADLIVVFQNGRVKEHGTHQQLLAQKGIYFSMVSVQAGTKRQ

The pEC50 is the negative decadic logarithm of the EC50, by convention in mol/L. High values mean a small EC50, low ones a large EC50. In general, pIC50 refers to the IC50 on a negative log10 scale, so that one unit is a factor of ten. On to `COc1ccc2[nH]cc(CCNC(=O)c3cc(=O)c4c(OCc5ccc(Br)cc5)cccc4o3)c2c1`, for which the values for the Emax at 0.5 h at ABCG2 [1], at ABCG2 [4] and at ABCG2 [9] were 80%, 107% and 98%, respectively. In addition, the values for the negative logarithm of the EC50 (pEC50) in [2] and in series [3] were 6.89 and 7.30, respectively. For the same compound, the “inhibition (INH)” value was “Active” in series [5]; “Not Active” in series [7]; “Not Active” in series [10]; “Dose-dependent effect” in series [11]; “Active” in [12]. For the same compound, the figures for the Activity in [6] and in [8] were 103.5% and 100.5%, respectively. In series [11], the pIC50 is 6.42.

By inhibition is commonly meant the relative decrease from the control value, in per cent. Consider `COc1ccc2c(CCNC(=O)c3cc(=O)c4c(OCc5ccc(Br)cc5)cccc4o3)c[nH]c2c1`, for which the results for the Emax at 0.5 h on ABCG2 [1], at ABCG2 [4] and on ABCG2 [9] were 80%, 89% and 97%, respectively. Moreover, the pEC50 in [2] is 7.00; in series [3] it was 7.10. Besides, the “inhibition (INH)” value is reported as “Active” in series [5]; “Not Active” in [7]; “Not Active” in [10]; “Dose-dependent effect” in series [11]; “Active” in series [12]. The values for the Activity in series [6] and in series [8] were 101% and 96.4%, respectively. In series [11], the negative logarithm of the IC50 (pIC50) was 6.54. The inhibition at 72 h, 1 µM on ABCG2 [13] was over 72%. The inhibition at 72 h, 0.2 µM on ABCG2 [14] was over 50%.

Turning to `Cn1cc(CCNC(=O)c2cc(=O)c3c(OCc4ccc(Br)cc4)cccc3o2)c2ccccc21`, the Emax at 0.5 h on ABCG2 [1] was 80%; at ABCG2 [4], 102%; on ABCG2 [9], 85%. The values for the negative logarithm of the EC50 (pEC50) in series [2] and in [3] were 6.52 and 6.66, respectively. Also, the “inhibition (INH)” value is reported as “Active” in [5]; “Not Active” in series [7]; “Not Active” in series [10]; “Dose-dependent effect” in series [11]; “Active” in [12]. Moreover, the Activity in [6] came out at 98%; in series [8], 88.7%. The pIC50 in [11] is 5.96. Besides, the inhibition at 72 h, 1 µM on ABCG2 [13] was over 61%. Moreover, the inhibition at 72 h, 0.2 µM on ABCG2 [14] is over 4%.

Turning to `COc1ccc2[nH]cc(CCNC(=O)c3cc(=O)c4ccc(OCc5ccc(Br)cc5)cc4o3)c2c1`, the pEC50 was 5.90 in series [2] and 5.81 in series [3]. Also, the Emax at 0.5 h stood at 93% on ABCG2 [4] and 80% at ABCG2 [9]. The Activity in series [6] is on record as 90.1%; in series [8], 64.6%. Also, in series [15], the “fold change (FC)” value was 2.1. In addition, the pIC50 in series [11] is 8.00. Also, the “inhibition (INH)” value in series [11] was “Dose-dependent effect”.

For the compound `Cc1cn(-c2cc(NC(=O)c3ccc(C)c(Nc4nccc(-c5cccnc5)n4)c3)cc(C(F)(F)F)c2)cn1` [NILOTINIB], the “fold change (FC)” value in series [16] is recorded as 3.2.

As for `COc1cc2nc(N3CCN(C(=O)c4ccco4)CC3)nc(N)c2cc1OC` [PRAZOSIN], the “fold change (FC)” value in series [17] was 2.4.

On to `O=c1c(O)c(-c2ccc(O)c(O)c2)oc2cc(O)cc(O)c12` [QUERCETIN], for which, in series [15], the “fold change (FC)” value is 4.1.
